# Experimental data gathered from unrelated publications.
# Protocols differ between the studies behind these lines.
# Target: Activin receptor type-1 (ACVR1, Homo sapiens, UniProt Q04771)
# Residues used in one study (Q04771 21-509): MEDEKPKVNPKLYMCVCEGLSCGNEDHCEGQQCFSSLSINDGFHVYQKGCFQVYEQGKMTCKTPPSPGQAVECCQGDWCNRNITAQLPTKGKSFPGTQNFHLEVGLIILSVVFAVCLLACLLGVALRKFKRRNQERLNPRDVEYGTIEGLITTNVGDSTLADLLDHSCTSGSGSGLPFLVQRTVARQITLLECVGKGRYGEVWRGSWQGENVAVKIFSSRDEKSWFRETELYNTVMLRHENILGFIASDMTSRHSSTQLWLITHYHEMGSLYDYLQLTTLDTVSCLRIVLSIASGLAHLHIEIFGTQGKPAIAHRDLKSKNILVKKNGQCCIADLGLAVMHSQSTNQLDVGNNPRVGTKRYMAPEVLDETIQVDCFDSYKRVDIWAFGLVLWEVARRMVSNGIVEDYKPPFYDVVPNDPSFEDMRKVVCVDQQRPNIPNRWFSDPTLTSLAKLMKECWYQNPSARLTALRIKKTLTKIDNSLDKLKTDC
SMILES,test,conditions,remaining binding
O=C(c1ccc(Nc2ncc(Cl)c(-c3cc4ccccc4s3)n2)cc1)N1CCC(N2CCCC2)CC1,"binding, competition with immobilised ligand",1 µM,69%
C[C@@]1(Cc2ccc(C#N)cc2)C(=O)N(c2cc(Cl)cc(Cl)c2)c2ncc(C(=O)NC3(c4nc(C5CCC5)no4)CC3)n21,"cell-free assay, competition with immobilised ligand",1 µM,89%
FC(F)(F)Oc1cccc(-c2cnc3ccc(-c4ccncc4)nn23)c1,"cell-free assay, competition with immobilised ligand",5 µM,8.9%
CN(C)c1nccc(-c2cnc3ncccn23)n1,binding,1 µM,88%
COc1ccc2c(c1)O[C@@H](c1ccc(OC)c(OC)c1)C[C@H]2NC(=O)C1(c2ccc3c(c2)OC(F)(F)O3)CC1,"cell-free assay, competition with immobilised ligand",1 µM,100%
CCN1CCN(Cc2ccc(C(=O)Nc3ccc(C)c(Oc4ccc5c(c4)CC(=O)N5)c3)cc2C(F)(F)F)CC1,"binding, competition with immobilised ligand",1 µM,100%
COc1cnc(Nc2cccc(S(N)(=O)=O)c2)nc1N1CCN(c2ccccc2)CC1,"binding, competition with immobilised ligand",1 µM,100%
CN(c1nccc(-c2cnn3ncccc23)n1)C1CC1,binding,1 µM,93%
O=C(c1ccc(Nc2nccc(-c3cc4ccccc4s3)n2)cc1)N1CCC(N2CCCC2)CC1,"binding, competition with immobilised ligand",1 µM,26%
C[C@H]1CCN(c2nccc(-c3cnn4ncccc34)n2)C1,binding,1 µM,100%
O=C(NCC1CCOCC1)c1n[nH]cc1NC(=O)c1c(F)cccc1F,"binding, competition with immobilised ligand",1 µM,96%
COCCOc1nc(-c2ccc(Cl)nc2)nc2c1CN(C(=O)c1ncn3ccccc13)CC2,"cell-free assay, competition with immobilised ligand",0.1 µM,100%
O=C(NCCCN1CCOCC1)c1ccc(Nc2ncc(Cl)c(-c3ccc(Cl)s3)n2)cc1,"binding, competition with immobilised ligand",1 µM,78%
c1cncc(-c2cccc(Nc3nccc(NC4CCCCC4)n3)c2)c1,"binding, competition with immobilised ligand",10 µM,15%
CN(CCCC(F)(F)F)c1nccc(-c2cnn3ncccc23)n1,binding,1 µM,77%
Cc1nccc(COC(=O)N2C[C@@H]3[C@@H](CNC(=O)c4ccc5[nH]nnc5c4)[C@@H]3C2)n1,"cell-free assay, competition with immobilised ligand",1 µM,95%
COc1ccnn2ncc(-c3ccnc(N(C)C)n3)c12,binding,1 µM,80%
O=C(O)[C@@H]1[C@@H](Cn2nnc3ccccc3c2=O)CC[C@H]1C(=O)c1ccc(OCCC2CCOCC2)cc1,"cell-free assay, competition with immobilised ligand",1 µM,100%
C[C@@H](c1ccc(-n2cnc3c(N)ncnc32)cc1)N1CCc2nn(C)c(Cc3ccccc3)c2C1=O,"binding, competition with immobilised ligand",0.1 µM,85%
CSc1cccnc1N1CCN(Cc2nc3ccccc3[nH]2)CC1,"cell-free assay, competition with immobilised ligand",1 µM,100%
F[C@@H]1CCN(c2nccc(-c3cnn4ncccc34)n2)C1,binding,1 µM,80%
